Data: ChEMBL document CHEMBL4354826, “Structure-Based Discovery of SD-36 as a Potent, Selective, and Efficacious PROTAC Degrader of STAT3 Protein” (J Med Chem, 2019)

Key:
SU-DHL-1 = experiment: Antiproliferative activity against human SUDHL1 cells assessed as reduction in cell viability incubated for 4 days by cell-titer glo luminescent assay; format: functional, cell-based; settings: SU-DHL-1, 96 h
Summary of the method: (§1)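 Viability assay: cells incubated with serially diluted compounds for 4 days, viability read by CellTiter-Glo luminescence; IC50 from concentration–response.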

[1] = Antiproliferative activity against human MOLM16 cells assessed as reduction in cell viability incubated for 4 days by cell-titer glo luminescent assay; format: functional, cell-based; settings: MOLM16, 96 h; summary of the method: as §1
[2] = biological target: T1, Protein cereblon/Signal transducer and activator of transcription 3 (Homo sapiens, UniProt P40763+Q96SW2); experiment: Protac activity at CRBN/STAT3 in human SUDHL1 cells assessed as degradation of STAT3 incubated for 16 hrs by Western blot analysis; format: cell-based
T1 sequence (P40763 whole entry): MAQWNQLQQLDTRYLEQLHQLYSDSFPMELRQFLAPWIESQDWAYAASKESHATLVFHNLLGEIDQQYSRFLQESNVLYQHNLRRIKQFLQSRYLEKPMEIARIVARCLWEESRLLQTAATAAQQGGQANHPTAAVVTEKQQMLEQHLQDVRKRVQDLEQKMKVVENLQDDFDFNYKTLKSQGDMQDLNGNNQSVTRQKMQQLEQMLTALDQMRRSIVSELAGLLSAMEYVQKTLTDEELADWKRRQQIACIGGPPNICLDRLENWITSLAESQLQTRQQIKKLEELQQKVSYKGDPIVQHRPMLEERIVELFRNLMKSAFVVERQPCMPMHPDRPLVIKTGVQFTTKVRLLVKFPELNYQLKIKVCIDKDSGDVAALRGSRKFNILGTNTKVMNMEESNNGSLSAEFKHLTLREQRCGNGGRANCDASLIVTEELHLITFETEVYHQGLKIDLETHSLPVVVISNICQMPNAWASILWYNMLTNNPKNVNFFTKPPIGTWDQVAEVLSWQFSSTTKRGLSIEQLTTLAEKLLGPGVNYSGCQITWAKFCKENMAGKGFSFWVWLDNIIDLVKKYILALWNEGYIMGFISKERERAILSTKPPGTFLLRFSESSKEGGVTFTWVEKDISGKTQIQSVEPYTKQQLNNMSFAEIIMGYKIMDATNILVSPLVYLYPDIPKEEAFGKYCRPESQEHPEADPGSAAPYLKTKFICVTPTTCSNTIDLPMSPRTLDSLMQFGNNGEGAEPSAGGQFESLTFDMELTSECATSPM
T1 sequence (Q96SW2 whole entry): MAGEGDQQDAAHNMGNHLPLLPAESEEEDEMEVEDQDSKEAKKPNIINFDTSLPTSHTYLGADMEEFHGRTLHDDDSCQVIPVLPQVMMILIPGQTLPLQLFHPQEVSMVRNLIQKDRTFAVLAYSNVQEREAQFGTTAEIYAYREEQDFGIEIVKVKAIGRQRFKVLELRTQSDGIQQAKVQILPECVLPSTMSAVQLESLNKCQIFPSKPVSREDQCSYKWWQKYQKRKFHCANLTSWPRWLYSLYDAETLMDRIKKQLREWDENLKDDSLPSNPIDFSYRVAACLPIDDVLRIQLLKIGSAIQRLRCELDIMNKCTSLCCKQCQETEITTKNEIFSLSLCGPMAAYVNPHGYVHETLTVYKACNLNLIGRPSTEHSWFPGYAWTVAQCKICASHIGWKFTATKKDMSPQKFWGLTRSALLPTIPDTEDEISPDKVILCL

[3] = biological target: T1, Protein cereblon/Signal transducer and activator of transcription 3; experiment: Protac activity at CRBN/STAT3 in human MOLM16 cells assessed as degradation of STAT3 incubated for 4 hrs by Western blot analysis; format: cell-based
Summary of the method: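 Molm-16 cells treated 4 h with serially diluted compound. Lysates immunoblotted (SDS–PAGE, PVDF, 5% blocker/TBST, chemiluminescence) for total STAT3 and pSTAT3 Y705. DC50 taken as the concentration reducing total STAT3 by 50%.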

[4] = biological target: T2, Signal transducer and activator of transcription 3 (Homo sapiens, UniProt P40763); experiment: Potency index, ratio of Ki of CJ-887 to Ki of compound for binding affinity to recombinant human His/SUMO-tagged STAT3 (127 to 688 residues) expressed in Escherichia coli Rosetta (DE3) incubated for 1 hr by fluorescence polarization assay
T2 sequence (P40763 whole entry, the tested form may be a part): as the sequence (P40763 whole entry) above

[5] = biological target: T2, Signal transducer and activator of transcription 3; experiment: Binding affinity to recombinant human His/SUMO-tagged STAT3 (127 to 688 residues) expressed in Escherichia coli Rosetta (DE3) incubated for 1 hr by fluorescence polarization assay

Structure (SMILES)	IC50 [1] [nM]	DC50 [3] [nM]	Ki [5] [nM]	further results
NC(=O)CC[C@H](NC(=O)[C@@H]1CC[C@@H]2CCN(CCCCCCC#Cc3cccc4c3CN(C3CCC(=O)NC3=O)C4=O)C[C@H](NC(=O)c3cc4cc(C(F)(F)P(=O)(O)O)ccc4[nH]3)C(=O)N21)C(=O)NC(c1ccccc1)c1ccccc1 (stereo not given in full)	147	650		IC50 (SU-DHL-1): > 10000 nM; DC50 [2]: 919 nM
NC(=O)CC[C@H](NC(=O)[C@@H]1CC[C@@H]2CCN(C(=O)c3cnn(CCCC#Cc4cccc5c4CN(C4CCC(=O)NC4=O)C5=O)c3)C[C@H](NC(=O)c3cc4cc(C(F)(F)P(=O)(O)O)ccc4[nH]3)C(=O)N21)C(=O)NC(c1ccccc1)c1ccccc1 (stereo not given in full)	241	180		
NC(=O)CC[C@H](NC(=O)[C@@H]1CC[C@@H]2CCN(C(=O)CCCCCCNc3cccc4c3CN(C3CCC(=O)NC3=O)C4=O)C[C@H](NC(=O)c3cc4cc(C(F)(F)P(=O)(O)O)ccc4[nH]3)C(=O)N21)C(=O)NC(c1ccccc1)c1ccccc1 (stereo not given in full)	59	90		
NC(=O)CC[C@H](NC(=O)[C@@H]1CC[C@@H]2CCN(C(=O)CCN3CCC(C#Cc4cccc5c4CN(C4CCC(=O)NC4=O)C5=O)CC3)C[C@H](NC(=O)c3cc4cc(C(F)(F)P(=O)(O)O)ccc4[nH]3)C(=O)N21)C(=O)NC(c1ccccc1)c1ccccc1 (stereo not given in full)	360	2470		
NC(=O)CC[C@H](NC(=O)[C@@H]1CC[C@@H]2CCN(C(=O)CCCCCC#Cc3ccc4c(c3)C(=O)N(C3CCC(=O)NC3=O)C4)C[C@H](NC(=O)c3cc4cc(C(F)(F)P(=O)(O)O)ccc4[nH]3)C(=O)N21)C(=O)NC(c1ccccc1)c1ccccc1 (stereo not given in full)	711	360		
NC(=O)CC[C@H](NC(=O)[C@@H]1CC[C@@H]2CCN(C(=O)OCCCCC#Cc3cccc4c3CN(C3CCC(=O)NC3=O)C4=O)C[C@H](NC(=O)c3cc4cc(C(F)(F)P(=O)(O)O)ccc4[nH]3)C(=O)N21)C(=O)NC(c1ccccc1)c1ccccc1 (stereo not given in full)	128	240		IC50 (SU-DHL-1): 2370 nM; DC50 [2]: 49 nM
NC(=O)CC[C@H](NC(=O)[C@@H]1CC[C@@H]2CCCC[C@H](NC(=O)c3cc4cc(OP(=O)(O)O)ccc4[nH]3)C(=O)N21)C(=O)NCc1ccccc1			25	Ratio Ki [4]: 2
NC(=O)CC[C@H](NC(=O)[C@@H]1CC[C@@H]2CCN(C(=O)CCCCCC#Cc3ccc4c(c3)CN(C3CCC(=O)NC3=O)C4=O)C[C@H](NC(=O)c3cc4cc(C(F)(F)P(=O)(O)O)ccc4[nH]3)C(=O)N21)C(=O)NC(c1ccccc1)c1ccccc1 (stereo not given in full)	104	410		
NC(=O)CC[C@H](NC(=O)[C@@H]1CC[C@@H]2CCN(C(=O)CCCCCC#Cc3cccc4c3CN(C3CCC(=O)NC3=O)C4=O)C[C@H](NC(=O)c3cc4cc(C(F)(F)P(=O)(O)O)ccc4[nH]3)C(=O)N21)C(=O)NCc1ccccc1 (stereo not given in full)	210	220		IC50 (SU-DHL-1): 3240 nM; DC50 [2]: 55 nM
NC(=O)CC[C@H](NC(=O)[C@@H]1CC[C@@H]2CCN(C(=O)CC(=O)N3CCC(C#Cc4cccc5c4CN(C4CCC(=O)NC4=O)C5=O)CC3)C[C@H](NC(=O)c3cc4cc(C(F)(F)P(=O)(O)O)ccc4[nH]3)C(=O)N21)C(=O)NC(c1ccccc1)c1ccccc1 (stereo not given in full)	67	380		
NC(=O)CC[C@H](NC(=O)[C@@H]1CC[C@@H]2CCN(C(=O)CCCCCCC#Cc3cccc4c3CN(C3CCC(=O)NC3=O)C4=O)C[C@H](NC(=O)c3cc4cc(C(F)(F)P(=O)(O)O)ccc4[nH]3)C(=O)N21)C(=O)NC(c1ccccc1)c1ccccc1 (stereo not given in full)	25	90		
CC(=O)N1CC[C@H]2CC[C@@H](C(=O)N[C@@H](CCC(N)=O)C(=O)NC(c3ccccc3)c3ccccc3)N2C(=O)[C@@H](NC(=O)c2cc3cc(CP(=O)(O)O)ccc3[nH]2)C1			584	
CC(=O)N1CC[C@H]2CC[C@@H](C(=O)N[C@@H](CCC(N)=O)C(=O)NC(c3ccccc3)c3ccccc3)N2C(=O)[C@@H](NC(=O)/C=C(\C)c2ccc(C(F)(F)P(=O)(O)O)cc2)C1			164	
NC(=O)CC[C@H](NC(=O)[C@@H]1CC[C@@H]2CCCC[C@H](NC(=O)c3cc4cc(C(F)(F)P(=O)(O)O)ccc4[nH]3)C(=O)N21)C(=O)NCc1ccccc1			7	Ratio Ki [4]: 7
CNC(=O)[C@H](CCC(N)=O)NC(=O)[C@@H]1CC[C@@H]2CCN(C(=O)CCCCCC#Cc3cccc4c3CN(C3CCC(=O)NC3=O)C4=O)C[C@H](NC(=O)c3cc4cc(C(F)(F)P(=O)(O)O)ccc4[nH]3)C(=O)N21 (stereo not given in full)	226	640		IC50 (SU-DHL-1): > 10000 nM; DC50 [2]: 890 nM
NC(=O)CC[C@H](NC(=O)[C@@H]1CC[C@@H]2CCN(C(=O)CCCCCCCc3cccc4c3CN(C3CCC(=O)NC3=O)C4=O)C[C@H](NC(=O)c3cc4cc(C(F)(F)P(=O)(O)O)ccc4[nH]3)C(=O)N21)C(=O)NC(c1ccccc1)c1ccccc1 (stereo not given in full)	63	160		
NC(=O)CC[C@H](NC(=O)[C@@H]1CC[C@@H]2CCN(C(=O)CCCCCCCCC#Cc3cccc4c3CN(C3CCC(=O)NC3=O)C4=O)C[C@H](NC(=O)c3cc4cc(C(F)(F)P(=O)(O)O)ccc4[nH]3)C(=O)N21)C(=O)NC(c1ccccc1)c1ccccc1 (stereo not given in full)	42	150		
CC(=O)N1CC[C@H]2CC[C@@H](C(=O)N[C@@H](CCC(N)=O)C(=O)NCc3ccccc3)N2C(=O)[C@@H](NC(=O)c2cc3cc(C(F)(F)P(=O)(O)O)ccc3[nH]2)C1			14	
NC(=O)CC[C@H](NC(=O)[C@@H]1CC[C@@H]2CCN(C(=O)N3CCC(CCC#Cc4cccc5c4CN(C4CCC(=O)NC4=O)C5=O)CC3)C[C@H](NC(=O)c3cc4cc(C(F)(F)P(=O)(O)O)ccc4[nH]3)C(=O)N21)C(=O)NC(c1ccccc1)c1ccccc1 (stereo not given in full)	99	180		
NC(=O)CC[C@H](NC(=O)[C@@H]1CC[C@@H]2CCN(C(=O)CCCn3cc(C#Cc4cccc5c4CN(C4CCC(=O)NC4=O)C5=O)cn3)C[C@H](NC(=O)c3cc4cc(C(F)(F)P(=O)(O)O)ccc4[nH]3)C(=O)N21)C(=O)NC(c1ccccc1)c1ccccc1 (stereo not given in full)	232	250		
CN1CC[C@H]2CC[C@@H](C(=O)N[C@@H](CCC(N)=O)C(=O)NC(c3ccccc3)c3ccccc3)N2C(=O)[C@@H](NC(=O)c2cc3cc(C(F)(F)P(=O)(O)O)ccc3[nH]2)C1			12	
NC(=O)CC[C@H](NC(=O)[C@@H]1CC[C@@H]2CCN(C(=O)CCCCC#Cc3cccc4c3CN(C3CCC(=O)NC3=O)C4=O)C[C@H](NC(=O)c3cc4cc(C(F)(F)P(=O)(O)O)ccc4[nH]3)C(=O)N21)C(=O)NC(c1ccccc1)c1ccccc1 (stereo not given in full)	78	260		
CC(=O)N1CC[C@H]2CC[C@@H](C(=O)N[C@@H](CCC(N)=O)C(=O)NC(c3ccccc3)c3ccccc3)N2C(=O)[C@@H](NC(=O)c2cc3cc(OP(=O)(O)O)ccc3[nH]2)C1			33	
CN1CC[C@H]2CC[C@@H](C(=O)N[C@@H](CCC(N)=O)C(=O)NCc3ccccc3)N2C(=O)[C@@H](NC(=O)c2cc3cc(C(F)(F)P(=O)(O)O)ccc3[nH]2)C1			14	
